Assay results: ChEMBL document CHEMBL1955847, “2-Morpholinoisoflav-3-enes as flexible intermediates in the synthesis of phenoxodiol, isophenoxodiol, equol and analogues: vasorelaxant properties, estrogen receptor binding and Rho/RhoA kinase pathway inhibition” (Bioorg Med Chem, 2012)
Activity calls are given as the source filed them. The calls are words filed in the database; no cut-off is given here.

Key:
Aorta [1] = test: Vasorelaxant activity in Sprague-Dawley rat thoracic aorta assessed as inhibition of U46619-induced vascular tension at 100 uM pretreated for 30 mins; format: functional, tissue-based
In short: (§1)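 Male Sprague-Dawley thoracic aortic rings were held in Krebs-bicarbonate at 37 °C, pH 7.4, gassed with 95% O2/5% CO2. Rings were pretreated 30 min with compound or vehicle, then contracted with 30 nM U46619, and vascular tension was recorded. Final DMSO was 0.1%. n = 2, run in duplicate.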

Estrogen receptor = target: T1, Estrogen receptor (Rattus norvegicus, UniProt P06211); test: Displacement of [3H]estradiol from rat uterine cytosolic estrogen receptor
T1 sequence (P06211 whole entry): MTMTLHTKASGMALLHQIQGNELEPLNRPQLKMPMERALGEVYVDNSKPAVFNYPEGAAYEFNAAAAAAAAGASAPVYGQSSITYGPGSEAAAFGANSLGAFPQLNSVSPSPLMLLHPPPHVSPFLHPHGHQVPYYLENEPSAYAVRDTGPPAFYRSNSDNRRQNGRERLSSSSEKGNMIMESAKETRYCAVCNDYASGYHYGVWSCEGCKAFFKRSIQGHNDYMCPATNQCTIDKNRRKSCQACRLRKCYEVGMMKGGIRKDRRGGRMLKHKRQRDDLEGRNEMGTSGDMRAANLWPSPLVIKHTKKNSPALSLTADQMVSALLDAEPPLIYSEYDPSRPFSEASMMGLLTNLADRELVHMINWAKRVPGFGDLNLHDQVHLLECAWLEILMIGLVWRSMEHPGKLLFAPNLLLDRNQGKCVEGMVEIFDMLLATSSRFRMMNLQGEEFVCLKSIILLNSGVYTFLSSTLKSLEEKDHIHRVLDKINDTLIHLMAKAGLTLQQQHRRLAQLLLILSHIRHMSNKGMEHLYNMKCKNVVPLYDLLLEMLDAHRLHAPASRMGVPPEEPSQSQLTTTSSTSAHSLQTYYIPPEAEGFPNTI
In short: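 Rat uterine cytosol incubated with 0.2 nM [3H]-estradiol in 10 mM Tris (pH 7.4, 1.5 mM EDTA, 10% w/v glycerol, 1 mM PMSF), with and without ICI 182,780 to define binding. Compounds were made from 10 mM DMSO stocks and diluted into buffer, giving 0.1% v/v DMSO at the top concentration and in all lower dilutions.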

Aorta [2] = test: Vasorelaxant activity in Sprague-Dawley rat thoracic aorta assessed as inhibition of phenylephirne-induced contraction at highest concentration; format: functional, tissue-based
In short: (§2)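 Aortic rings 2–3 mm long from male Sprague-Dawley rats were bathed in Krebs-bicarbonate at 37 °C, pH 7.4, aerated with 95% O2/5% CO2, and equilibrated 1 h at 1 g resting tension. Rings were maximally contracted with KPSS (122.7 mM KCl) and re-equilibrated, then given submaximal phenylephrine. Endothelium was checked with acetylcholine, and cumulative concentration-response curves were run. DMSO was at most 0.1%. n = 3–5.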

Aorta [3] = test: Vasorelaxant activity in Sprague-Dawley rat thoracic aorta assessed as inhibition of U46619-induced GTP RhoA level at 100 uM pretreated for 30 mins measured after 45 mins by spectrometric analysis; format: functional, tissue-based
In short: (§3)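 Male Sprague-Dawley thoracic aortic rings were denuded of endothelium and pretreated 30 min with compound, flavone or vehicle, then contracted with 30 nM U46619. Rings were snap-frozen in liquid N2 and homogenized in lysis buffer, then spun at 12,000g for 15 min at 4 °C. Supernatant was run in a RhoA G-LISA with HRP detection and absorbance read at 490 nm. Triplicate.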

Aorta [4] = test: Vasorelaxant activity in Sprague-Dawley rat thoracic aorta assessed as inhibition of phenylephirne-induced contraction in presence of 0.1 uM estrogen receptor antagonist ICI 182780; format: functional, tissue-based
Aorta [5] = test: Vasorelaxant activity in Sprague-Dawley rat thoracic aorta assessed as inhibition of phenylephirne-induced contraction; format: functional, tissue-based; in short: as §2
Aorta [6] = test: Vasorelaxant activity in Sprague-Dawley rat thoracic aorta assessed as inhibition of U46619-induced vascular tension at 300 uM pretreated for 30 mins; format: functional, tissue-based; in short: as §1
Aorta [7] = test: Vasorelaxant activity in Sprague-Dawley rat thoracic aorta assessed as inhibition of U46619-induced GTP RhoA level at 300 uM pretreated for 30 mins measured after 45 mins by spectrometric analysis; format: functional, tissue-based; in short: as §3

| SMILES | Activity (Aorta [1]) | pIC50 (Estrogen receptor) | Activity (Aorta [2]) | Activity (Aorta [3]) | Activity (Aorta [4]) | Activity (Aorta [5]) | IC50 (Estrogen receptor) [nM] | Activity (Aorta [6]) | Activity (Aorta [7]) |
| --- | --- | --- | --- | --- | --- | --- | --- | --- | --- |
| c1ccc(C2COc3ccccc3C2)cc1 (stereo unspecified) | Active | > 5 | Active | Active | inactive | – | – | – | – |
| Oc1ccc(C2COc3cc(O)ccc3C2)cc1 (racemic) | Active | – | – | Active | – | Dose-dependent effect | 1660 | – | – |
| Oc1ccc2c(c1)OCC(c1ccccc1)C2 (stereo unspecified) | Active | – | – | Active | – | Dose-dependent effect | 3630 | – | – |
| O=c1cc(-c2ccccc2)oc2ccccc12 | – | – | – | – | – | – | – | Active | Active |
| Oc1ccc(C2=Cc3ccc(O)cc3OC2)cc1 [IDRONOXIL] | Active | – | – | Active | – | Dose-dependent effect | 661 | – | – |
| C[C@]12CC[C@@H]3c4ccc(O)cc4C[C@@H](CCCCCCCCC[S+]([O-])CCCC(F)(F)C(F)(F)F)[C@H]3[C@@H]1CC[C@@H]2O (stereo partly specified) [FULVESTRANT] | – | – | – | – | – | – | 5.89 | – | – |
| Oc1ccc(C2=COc3cc(O)ccc3C2)cc1 [ISOPHENOXODIOL] | – | – | – | – | – | Dose-dependent effect | 234 | – | – |
| Oc1ccc(C2COc3ccccc3C2)cc1 (stereo unspecified) | Active | – | – | Active | – | Dose-dependent effect | 7590 | – | – |
